Laboratory results taken from ChEMBL document CHEMBL3399927, “Identification of novel inhibitors of Aurora A with a 3-(pyrrolopyridin-2-yl)indazole scaffold” (Bioorg Med Chem, 2015).
pIC50: −log10 of the molar value.

Columns and labels:
[1] = Antiproliferative activity against human HL60 cells after 72 hrs by MTT assay; type: functional, cell-based; details: HL-60, 72 h
In short: (§1)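 Cells grown in RPMI-1640 with heat-inactivated 10% FBS, penicillin 100 units/mL and streptomycin 100 μg/mL, at 37 °C under 20% O2, 5% CO2. Compounds dissolved in DMSO at 10.0 mg/mL (stock), then diluted. Cells were plated for 24 h, exposed to a range of concentrations for 72 h, and viability was read by MTT. IC50 is 50% absorbance inhibition versus control cells; means of three experiments.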

KB = experiment: Antiproliferative activity against human KB cells after 72 hrs by MTT assay; type: functional, cell-based; in short: as §1
[2] = Antiproliferative activity against human SMMC7721 cells after 72 hrs by MTT assay; type: functional, cell-based; details: SMMC-7721, 72 h; in short: as §1
[3] = Antiproliferative activity against human HCT116 cells after 72 hrs by MTT assay; type: functional, cell-based; details: HCT-116, 72 h; in short: as §1
A549 = experiment: Antiproliferative activity against human A549 cells after 72 hrs by MTT assay; type: functional, cell-based; details: A549, 72 h
[4] = target: T1, Serine/threonine-protein kinase Chk1 (Homo sapiens) (UniProt O14757); experiment: Inhibition of CHK1 (unknown origin) at 1 ug/ml relative to control
T1 sequence (whole entry): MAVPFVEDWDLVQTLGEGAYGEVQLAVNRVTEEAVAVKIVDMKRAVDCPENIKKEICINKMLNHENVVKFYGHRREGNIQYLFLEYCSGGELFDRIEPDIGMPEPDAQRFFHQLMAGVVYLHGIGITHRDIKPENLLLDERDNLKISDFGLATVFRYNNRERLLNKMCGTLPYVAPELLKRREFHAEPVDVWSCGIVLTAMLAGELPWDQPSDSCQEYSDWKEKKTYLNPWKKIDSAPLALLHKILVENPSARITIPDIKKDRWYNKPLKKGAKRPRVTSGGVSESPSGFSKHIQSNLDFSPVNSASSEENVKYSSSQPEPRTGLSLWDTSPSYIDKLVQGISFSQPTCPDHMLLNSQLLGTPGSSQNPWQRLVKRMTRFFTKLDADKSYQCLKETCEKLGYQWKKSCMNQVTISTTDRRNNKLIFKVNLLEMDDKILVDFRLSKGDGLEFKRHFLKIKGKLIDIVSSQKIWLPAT
In short: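 Fixed-concentration screen at 1 µg/mL using the luminescent ADP-Glo assay.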

[5] = target: Cyclin-dependent kinase 2 (Homo sapiens) (UniProt P24941); experiment: Inhibition of CDK2 (unknown origin) at 1 ug/ml relative to control
[6] = target: Dual specificity mitogen-activated protein kinase kinase 1 (Homo sapiens) (UniProt Q02750); experiment: Inhibition of MEK1 (unknown origin) at 1 ug/ml relative to control
[7] = target: Glycogen synthase kinase-3 beta (Homo sapiens) (UniProt P49841); experiment: Inhibition of GSK3beta (unknown origin) at 1 ug/ml relative to control
[8] = target: Serine/threonine-protein kinase B-raf (Homo sapiens) (UniProt P15056); experiment: Inhibition of BRAF (unknown origin) at 1 ug/ml relative to control
[9] = target: T2, Inhibitor of nuclear factor kappa-B kinase subunit beta (Homo sapiens) (UniProt O14920); experiment: Inhibition of IKKbeta (unknown origin) at 1 ug/ml relative to control
T2 sequence (whole entry): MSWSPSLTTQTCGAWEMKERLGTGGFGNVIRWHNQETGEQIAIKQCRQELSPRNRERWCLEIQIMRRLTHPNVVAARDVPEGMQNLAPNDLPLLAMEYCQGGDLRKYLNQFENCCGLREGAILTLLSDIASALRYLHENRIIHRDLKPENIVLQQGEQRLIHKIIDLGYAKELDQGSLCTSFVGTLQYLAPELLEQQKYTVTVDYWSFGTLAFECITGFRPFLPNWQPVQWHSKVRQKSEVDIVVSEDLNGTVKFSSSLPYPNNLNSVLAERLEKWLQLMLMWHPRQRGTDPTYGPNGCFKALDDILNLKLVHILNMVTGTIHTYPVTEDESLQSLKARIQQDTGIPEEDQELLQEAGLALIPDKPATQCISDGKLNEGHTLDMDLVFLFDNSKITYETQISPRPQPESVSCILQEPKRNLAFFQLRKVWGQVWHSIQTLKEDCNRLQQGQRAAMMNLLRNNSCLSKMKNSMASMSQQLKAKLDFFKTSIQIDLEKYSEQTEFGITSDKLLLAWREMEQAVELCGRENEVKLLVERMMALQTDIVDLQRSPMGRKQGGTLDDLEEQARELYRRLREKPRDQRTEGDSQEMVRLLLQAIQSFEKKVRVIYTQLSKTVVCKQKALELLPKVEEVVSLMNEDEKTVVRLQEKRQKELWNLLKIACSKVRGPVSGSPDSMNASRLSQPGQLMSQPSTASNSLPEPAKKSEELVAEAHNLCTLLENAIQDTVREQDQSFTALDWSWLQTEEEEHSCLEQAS

[10] = target: Protein kinase C (PKC) (Homo sapiens) (UniProt O94806+P41743+P17252+P05129+Q05655+P05771+Q05513+Q02156+P24723+Q15139+Q04759); experiment: Inhibition of PKC (unknown origin) at 1 ug/ml relative to control
In short: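 Fixed-concentration screen at 1 µg/mL with a Z'-LYTE kinase assay kit.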

[11] = Apparent permeability across apical to basolateral side in MDCK cells by HPLC; type: ADME, cell-based, Canis lupus familiaris; details: dog
Aurora kinase A = target: T3, Aurora kinase A (Homo sapiens, UniProt O14965); experiment: Inhibition of human full length Aurora A by Z'-LYTE assay
T3 sequence (O14965 whole entry): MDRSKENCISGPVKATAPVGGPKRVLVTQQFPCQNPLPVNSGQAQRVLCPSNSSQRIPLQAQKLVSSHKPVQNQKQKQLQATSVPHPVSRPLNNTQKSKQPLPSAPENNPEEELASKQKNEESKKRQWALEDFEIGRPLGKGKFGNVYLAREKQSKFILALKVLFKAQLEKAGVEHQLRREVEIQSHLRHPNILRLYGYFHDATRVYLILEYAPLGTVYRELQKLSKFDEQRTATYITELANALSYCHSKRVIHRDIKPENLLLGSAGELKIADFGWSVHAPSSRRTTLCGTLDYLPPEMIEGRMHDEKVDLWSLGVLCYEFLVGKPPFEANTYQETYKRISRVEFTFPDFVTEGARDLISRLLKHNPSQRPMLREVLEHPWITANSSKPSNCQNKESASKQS

[12] = target: T4, Aurora kinase A (Homo sapiens) (UniProt O14965); experiment: Inhibition of human full length Aurora A at 1 ug/ml by Z'-LYTE assay
T4 sequence (whole entry): T3 sequence (O14965 whole entry)

Sequence of Serine/threonine-protein kinase B-raf (Homo sapiens) (P15056 whole entry): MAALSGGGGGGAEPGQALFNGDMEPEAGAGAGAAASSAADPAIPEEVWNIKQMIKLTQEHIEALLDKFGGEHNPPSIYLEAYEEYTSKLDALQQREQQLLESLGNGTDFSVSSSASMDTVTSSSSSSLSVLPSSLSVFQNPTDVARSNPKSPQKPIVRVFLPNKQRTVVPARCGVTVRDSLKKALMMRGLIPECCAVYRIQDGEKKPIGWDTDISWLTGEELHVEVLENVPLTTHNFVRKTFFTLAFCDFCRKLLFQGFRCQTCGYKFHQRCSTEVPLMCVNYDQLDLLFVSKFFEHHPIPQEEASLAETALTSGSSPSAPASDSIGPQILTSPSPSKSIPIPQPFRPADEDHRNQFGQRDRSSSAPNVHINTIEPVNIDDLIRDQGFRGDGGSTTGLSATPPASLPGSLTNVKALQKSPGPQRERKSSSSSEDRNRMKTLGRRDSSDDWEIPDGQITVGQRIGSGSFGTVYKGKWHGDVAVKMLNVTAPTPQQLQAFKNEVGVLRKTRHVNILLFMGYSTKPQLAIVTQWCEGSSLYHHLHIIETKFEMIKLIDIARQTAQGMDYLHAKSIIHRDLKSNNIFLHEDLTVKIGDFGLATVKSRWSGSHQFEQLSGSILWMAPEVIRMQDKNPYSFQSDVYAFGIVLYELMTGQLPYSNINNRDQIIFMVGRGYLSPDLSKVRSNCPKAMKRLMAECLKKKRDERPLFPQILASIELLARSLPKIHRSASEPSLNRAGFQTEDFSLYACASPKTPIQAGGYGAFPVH
Sequence of Dual specificity mitogen-activated protein kinase kinase 1 (Homo sapiens) (Q02750 whole entry): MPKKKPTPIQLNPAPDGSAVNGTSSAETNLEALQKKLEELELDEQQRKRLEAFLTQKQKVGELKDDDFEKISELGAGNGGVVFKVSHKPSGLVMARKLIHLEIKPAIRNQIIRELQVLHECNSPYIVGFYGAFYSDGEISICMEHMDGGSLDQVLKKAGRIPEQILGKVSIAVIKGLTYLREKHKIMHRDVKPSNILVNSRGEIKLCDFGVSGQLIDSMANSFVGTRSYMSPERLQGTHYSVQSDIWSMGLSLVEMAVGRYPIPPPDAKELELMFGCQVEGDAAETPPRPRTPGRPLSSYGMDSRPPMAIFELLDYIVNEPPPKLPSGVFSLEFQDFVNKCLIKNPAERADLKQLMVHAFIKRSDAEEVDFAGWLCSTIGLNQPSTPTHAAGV
Sequence of Glycogen synthase kinase-3 beta (Homo sapiens) (P49841 whole entry, looked up): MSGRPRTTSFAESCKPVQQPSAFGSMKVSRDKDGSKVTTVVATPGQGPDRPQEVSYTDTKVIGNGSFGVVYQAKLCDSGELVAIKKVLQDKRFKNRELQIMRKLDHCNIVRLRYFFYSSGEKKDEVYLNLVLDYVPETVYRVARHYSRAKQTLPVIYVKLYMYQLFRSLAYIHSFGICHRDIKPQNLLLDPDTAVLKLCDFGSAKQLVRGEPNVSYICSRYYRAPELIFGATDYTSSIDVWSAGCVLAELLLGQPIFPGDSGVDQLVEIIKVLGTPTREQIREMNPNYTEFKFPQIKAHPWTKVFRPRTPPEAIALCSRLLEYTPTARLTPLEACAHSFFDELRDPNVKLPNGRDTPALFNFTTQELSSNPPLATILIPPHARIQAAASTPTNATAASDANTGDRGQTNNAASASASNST

Compound | pIC50 [1] | pIC50 (KB) | pIC50 [2] | pIC50 [3] | pIC50 (A549) | inhibition [4] | inhibition [5] | inhibition [6] | inhibition [7] | inhibition [8] | inhibition [9] | inhibition [10] | Papp A→B [11] | pIC50 (Aurora kinase A) | inhibition [12]
CN(C(=O)CCc1ccccc1)c1ccc2[nH]c(-c3n[nH]c4ccccc34)cc2n1 | 5.33 | 5.13 | 4.68 | 4.95 | 4.74 | – | – | – | – | – | – | – | – | – | –
COc1ccc(C(=O)N(C)c2ccc3[nH]c(-c4n[nH]c5ccccc45)cc3n2)cc1 | 5.48 | 4.89 | 4.63 | 4.53 | 4.84 | – | – | – | – | – | – | – | – | – | –
COc1ccc(S(=O)(=O)N(C)c2ccc3[nH]c(-c4n[nH]c5ccccc45)cc3n2)cc1OC | 5.20 | 5.00 | 4.58 | 4.78 | < 4.30 | – | – | – | – | – | – | – | – | – | –
CCC(=O)N(C)c1ccc2[nH]c(-c3n[nH]c4ccccc34)cc2n1 | 5.21 | 5.03 | 4.48 | 4.97 | 4.80 | – | – | – | – | – | – | – | – | – | –
CN(C(=O)C(C)(C)C)c1ccc2[nH]c(-c3n[nH]c4ccccc34)cc2n1 | 5.30 | 5.08 | 4.65 | 4.75 | 4.61 | – | – | – | – | – | – | – | – | – | –
CN(C(=O)c1ccco1)c1ccc2[nH]c(-c3n[nH]c4ccccc34)cc2n1 | 5.34 | 4.71 | 4.55 | 4.52 | 4.81 | – | – | – | – | – | – | – | – | – | –
CN(C(=O)c1ccccc1)c1ccc2[nH]c(-c3n[nH]c4ccccc34)cc2n1 | 5.31 | 5.07 | 4.90 | 4.97 | 4.86 | 8.3% | 28.2% | 3.85% | 18.6% | 11.7% | 8.06% | 5.4% | 2.07 ×10⁻⁶ cm/s | 7.49 | 95.8%
CN(c1ccc2[nH]c(-c3n[nH]c4ccccc34)cc2n1)S(=O)(=O)c1ccc(Br)cc1 | 5.20 | 5.15 | 4.94 | 5.01 | 4.71 | – | – | – | – | – | – | – | – | – | –
COc1ccc(S(=O)(=O)N(C)c2ccc3[nH]c(-c4n[nH]c5ccccc45)cc3n2)cc1 | 5.36 | 4.66 | 4.89 | 4.65 | 4.62 | – | – | – | – | – | – | – | – | – | –
CC(=O)N(C)c1ccc2[nH]c(-c3n[nH]c4ccccc34)cc2n1 | 5.29 | 4.99 | 4.63 | 4.83 | < 4.30 | – | – | – | – | – | – | – | – | – | –
COc1ccc(NC(=O)N(C)c2ccc3[nH]c(-c4n[nH]c5ccccc45)cc3n2)cc1 | 8.10 | – | – | 7.20 | – | – | – | – | – | – | – | – | – | – | –
CN(c1ccc2[nH]c(-c3n[nH]c4ccccc34)cc2n1)S(=O)(=O)c1cccc([N+](=O)[O-])c1 | 5.44 | 5.23 | 5.29 | 4.87 | 4.70 | – | – | – | – | – | – | – | – | – | –
CN(C(=O)c1ccccc1)c1ccc2[nH]c(-c3n[nH]c4cc(Cl)ccc34)cc2n1 | 5.25 | 5.25 | 4.95 | 4.88 | 5.02 | – | – | – | – | – | – | – | – | – | –
CC(=O)O[C@H]1C(=O)[C@@]2(C)[C@H]([C@H](OC(=O)c3ccccc3)[C@]3(O)C[C@H](OC(=O)[C@H](O)[C@@H](NC(=O)c4ccccc4)c4ccccc4)C(C)=C1C3(C)C)[C@]1(OC(C)=O)CO[C@@H]1C[C@@H]2O [PACLITAXEL] | 8.77 | 7.82 | 6.92 | 8.31 | – | – | – | – | – | – | – | – | – | – | –
CN(C(=O)c1ccc([N+](=O)[O-])cc1)c1ccc2[nH]c(-c3n[nH]c4ccccc34)cc2n1 | 5.17 | 4.70 | 4.73 | 4.70 | 4.46 | – | – | – | – | – | – | – | – | – | –
CN(C(=O)c1ccc(Br)cc1)c1ccc2[nH]c(-c3n[nH]c4ccccc34)cc2n1 | 5.97 | 5.75 | 5.46 | 5.21 | 5.37 | – | – | – | – | – | – | – | – | – | –
COc1ccc(OC)c(S(=O)(=O)N(C)c2ccc3[nH]c(-c4n[nH]c5ccccc45)cc3n2)c1 | 6.08 | 5.36 | 5.37 | 5.08 | 4.71 | – | – | – | – | – | – | – | – | – | –
CN(C(=O)c1ccccc1)c1ccc2[nH]c(-c3n[nH]c4cc(C#N)ccc34)cc2n1 | 5.19 | 4.68 | < 4.30 | 4.62 | 4.48 | – | – | – | – | – | – | – | – | – | –
COc1ccc(S(=O)(=O)N(C)c2ccc3[nH]c(-c4n[nH]c5ccccc45)cc3n2)c(OC)c1 | 5.29 | 4.99 | 4.97 | 4.66 | 4.59 | – | – | – | – | – | – | – | – | – | –
CN(c1ccc2[nH]c(-c3n[nH]c4ccccc34)cc2n1)S(=O)(=O)c1ccc(OC(F)(F)F)cc1 | 5.93 | 5.88 | 5.15 | 5.22 | 5.10 | – | – | – | – | – | – | – | – | – | –
CN(c1ccc2[nH]c(-c3n[nH]c4ccccc34)cc2n1)S(=O)(=O)c1ccccc1 | 5.43 | 5.62 | 4.92 | 5.17 | 4.85 | – | – | – | – | – | – | – | – | – | –
COc1cccc(C(=O)N(C)c2ccc3[nH]c(-c4n[nH]c5ccccc45)cc3n2)c1 | 5.85 | 5.05 | 4.66 | 4.85 | 4.83 | – | – | – | – | – | – | – | – | – | –
Cc1ccc(S(=O)(=O)N(C)c2ccc3[nH]c(-c4n[nH]c5ccccc45)cc3n2)cc1 | 5.52 | 5.02 | 4.79 | 4.88 | 4.57 | – | – | – | – | – | – | – | – | – | –
CN(C(=O)c1ccc(Cl)cc1)c1ccc2[nH]c(-c3n[nH]c4ccccc34)cc2n1 | 6.35 | 6.20 | 5.62 | 5.52 | 5.65 | 1% | 35.5% | 1.98% | 27.8% | 14.4% | 0.94% | 10.6% | 3.95 ×10⁻⁶ cm/s | 7.34 | 95%
CN(C(=O)c1ccc(F)cc1)c1ccc2[nH]c(-c3n[nH]c4ccccc34)cc2n1 | 5.92 | 5.14 | 5.04 | 5.03 | 5.02 | – | – | – | – | – | – | – | – | – | –
CN(c1ccc2[nH]c(-c3n[nH]c4ccccc34)cc2n1)S(=O)(=O)c1ccc(Cl)cc1 | 6.11 | 5.08 | 4.90 | 5.22 | 4.74 | – | – | – | – | – | – | – | – | – | –
